Results: ChEMBL document CHEMBL1154303, “Cytotoxic and antiplasmodial compounds from the roots of Strophioblachia fimbricalyx” (J Nat Prod, 2009)
≈ marks a conversion by molar mass, not a printed value.

Key:
Plasmodium falciparum = assay: Antiplasmodial activity against multidrug-resistant Plasmodium falciparum K1 assessed as [G-3H]hypoxanthine uptake after 24 hrs by scintillation counting; assay type: functional, organism-based; conditions: K1, 24 h
Procedure, shortened: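 Microculture radioisotope technique on the multidrug-resistant K1 strain of P. falciparum; activity reported in µg/mL.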

NCI-H187 = assay: Cytotoxicity against human NCI-H187 cells by SRB assay; assay type: functional, cell-based
MCF7 = assay: Cytotoxicity against human MCF7 cells by SRB assay; assay type: functional, cell-based
KB = assay: Cytotoxicity against human KB cells by SRB assay; assay type: functional, cell-based
[1] = system: Radical scavenging activity; assay: Antioxidant activity assessed as DPPH radical scavenging activity; assay type: functional
Procedure, shortened: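 DPPH radical-scavenging test run per a published method. Activity is expressed in µg/mL, and a positive control substance was included.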

Vero = assay: Cytotoxicity against african green monkey Vero cells by SRB assay; assay type: cell-based; conditions: Chlorocebus sabaeus

| SMILES | IC50 (Plasmodium falciparum) [µg/mL] | IC50 (NCI-H187) [µg/mL] | IC50 (MCF7) [µg/mL] | IC50 (KB) [µg/mL] | IC50 [1] [µg/mL] | IC50 (Vero) [µg/mL] |
| --- | --- | --- | --- | --- | --- | --- |
| COC1=Cc2c(cc(O)c3cc(C)c(OC)cc23)C(C)(C)C1=O | 2.7 (≈ 8.64 µM) | 0.8 (≈ 2.56 µM) | 2.9 (≈ 9.28 µM) | 0.8 (≈ 2.56 µM) | 29.1 (≈ 93.2 µM) | 3.1 (≈ 9.92 µM) |
| COc1cc2c(cc1C)c(OC)cc1cc(C)c(=O)c(OC)cc12 | 3.2 (≈ 9.87 µM) | > 5 | > 5 | 4 (≈ 12.3 µM) | > 100 | > 20 |
| COc1cc2c(cc1C)c(OC)cc1cc(C)c(=O)cc(OC)c12 | > 20 | > 5 | > 5 | 3.9 (≈ 12 µM) | > 100 | > 20 |
| C[C@H]1[C@@H](O)O[C@@H]2O[C@@]3(C)CC[C@H]4[C@H](C)CC[C@@H]1[C@@]24OO3 [ARTENIMOL] | 0.004 (≈ 0.0141 µM) |  |  |  |  |  |
| Cc1cc(C(C)(C)C)c(O)c(C(C)(C)C)c1 [BUTYLATED HYDROXYTOLUENE] |  |  |  |  | 18.8 (≈ 85.3 µM) |  |
| COc1cccc2c1C(=O)c1c(O)c3c(c(O)c1C2=O)C[C@@](O)(C(=O)CO)C[C@@H]3O[C@H]1C[C@H](N)[C@H](O)[C@H](C)O1 [DOXORUBICIN] |  | 0.04 (≈ 0.0736 µM) |  | 0.13 (≈ 0.239 µM) |  |  |
| Cc1c2ccncc2c(C)c2c1[nH]c1ccccc12 [ELLIPTECINE] |  | 0.44 (≈ 1.79 µM) |  | 0.48 (≈ 1.95 µM) |  | 0.48 (≈ 1.95 µM) |
| COC1=Cc2c(cc(OC)c3cc(C)c(OC)cc23)C(C)(C)C1=O [TRIGONOSTEMONE] | > 20 | > 5 | > 5 | > 5 | > 100 | > 20 |
